Source: PubChem BioAssay (Johns Hopkins Ion Channel Center)
KCNQ1 pot = human KCNQ1 channel potentiation or activation | CHO-K1 KCNQ1, thallium flux FluxOR fluorescence; stronger effect = higher value | B-score at 10 µM | actives 0.35% (n = 310,000);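 active = fluorescence ratio B-score, a plate-corrected score, at least three library SD, with initial intensity B-score within 5 SD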
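Material: CHO-K1 cells stably expressing KCNQ1. Medium: assay buffer for compound exposure, DMSO matched across wells. Reagent: K+/Tl+ depolarizing stimulus. Compound dosing: single-concentration screen. Times: 37 °C overnight plating, 90-min dark dye load, 20-min compound pretreatment. Technique: FluxOR Tl+ flux fluorescence.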
hERG rescue = shields human hERG channel from block by proarrhythmic agents. Q12809. CHO-hERG, FluxOR thallium flux, dofetilide IC70 present. activation (rescue from dofetilide block), less the hit threshold, % at 10 µM. actives 0.51% (n = 310,000);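 active = activation above the mean of controls blocked by dofetilide plus 5 SD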;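 note: thallium influx through hERG after potassium depolarization seen as dye fluorescence rise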
KCNK9 inh = inhibitors of human KCNK9 two-pore domain potassium channel | HEK293 KCNK9, FluxOR thallium flux fluorescence; stronger effect = lower value | B-score at 10 µM | actives 1.2% (n = 310,000) | Q9NPC2;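 active = ratio B-score over 3 SD below the library mean, with starting fluorescence within 5 SD of its mean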;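 note: negative B-score means less thallium flux so channel inhibition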
Target sequence (Q9NPC2 whole entry, looked up, the tested form may be a part): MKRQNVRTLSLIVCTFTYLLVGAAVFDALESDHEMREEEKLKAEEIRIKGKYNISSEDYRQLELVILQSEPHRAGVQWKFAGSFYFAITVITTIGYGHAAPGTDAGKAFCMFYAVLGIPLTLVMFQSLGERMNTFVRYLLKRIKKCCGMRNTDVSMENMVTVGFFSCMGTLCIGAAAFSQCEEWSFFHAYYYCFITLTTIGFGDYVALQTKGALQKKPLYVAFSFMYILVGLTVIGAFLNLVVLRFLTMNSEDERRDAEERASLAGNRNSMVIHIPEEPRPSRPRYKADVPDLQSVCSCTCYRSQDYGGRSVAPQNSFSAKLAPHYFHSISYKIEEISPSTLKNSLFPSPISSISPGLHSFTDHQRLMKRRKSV
KCNK3 inh = human KCNK3 channel inhibition, primary screen; O14649; CHO-KCNK3 thallium flux, FluxOR fluorescence; stronger effect = lower value; B-score at 10 µM; actives 0.84% (n = 340,000);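 active = B-score under library mean minus 4 SD, starting fluorescence ratio at most library mean plus 5 SD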;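 note: more negative B-score means stronger inhibition of thallium flux through KCNK3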
KCNQ1 block = human KCNQ1 channel inhibition | CHO-K1 KCNQ1, FluxOR thallium flux fluorescence; stronger effect = higher value | B-score at 10 µM | actives 1.3% (n = 310,000);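 active = compounds whose thallium flux B-score, printed positive for inhibition, exceeds three library SD while starting fluorescence stays within three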;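 note: channel opened by potassium depolarization with thallium stimulus after 20 min compound exposure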
Numbers stand for hits; 0 = inactive; - = not tested or not shown. Shown are actives, neighbours in structure and some others; about 3.1% of the full set was active somewhere.

SMILES	KCNQ1 pot	hERG rescue	KCNK9 inh	KCNK3 inh	KCNQ1 block
CCCCCCCCCC(=O)NNC(=O)c1c(O)c2ccccc2n(CCC)c1=O	0	0	0	0	0
O=C(Nc1nc(-c2ccccc2)cs1)C1COc2ccccc2O1 (stereo unspecified)	0	0	0	0	0
CSc1nc(Oc2ccc3ccccc3c2)c2ccccc2n1	0	0	-7.2	0	0
Cc1ccc(C2=NOC(=O)/C2=C\C=C\c2ccccc2)cc1	8	0	0	0	0
CC(C)(C)C(=O)NC(=S)NNC(=O)c1ccc(Cl)cc1Cl	16	0	0	0	0
Cc1cc(C)cc(NS(=O)(=O)c2ccc(-c3cnc(C4CC4)o3)cc2)c1	7	0	0	0	0
C=CCSC1=C(C#N)C(c2ccccc2Cl)C(C(=O)c2cccs2)C(O)(C(F)(F)F)N1 (stereo unspecified)	0	0	0	0	10
Cc1nnc2n(-c3ccccc3)c(=O)c3c4c(sc3n12)COC(C)(C)C4	0	0	0	0	0
O=C(Oc1cccc(C(=S)N2CCOCC2)c1)c1ccc([N+](=O)[O-])cc1	0	0	0	0	0
O=C(NC(=S)Nc1ccc(N2CCCCC2)cc1)c1cccs1	9	0	0	0	0
C#Cc1ccc(CN2CCC(C(=O)Nc3ccc(Oc4ccccc4)nc3)CC2)cc1	0	0	0	0	6
Fc1ccc(NC(=S)Nc2ccc(F)c(Cl)c2)cc1Cl	0	0	-6.7	-9.2	13
CCOC(=O)c1nn(-c2cccc(Cl)c2)c2nc(Nc3ccccc3)cc(=O)n12	0	0	0	0	0
N#C/C(=C/c1ccc(N2CCOCC2)o1)C(=O)NC1CCCCC1	0	0	0	0	7
COc1ccccc1OCC(=O)N(Cc1nc(-c2ccc(Cl)cc2)no1)C(C)C	0	0	0	0	0
C/C(N)=C(/C#N)C(=O)CSc1nc2ccccc2c(=O)n1Cc1ccc(F)cc1	8	0	0	0	0
CCc1nonc1NC(=O)COc1ccc(Cl)c(C)c1	0	0	0	0	6
CCOC(=O)c1sc2nc(CSc3ccccc3)nc(N3CCC(C(N)=O)CC3)c2c1C	0	10	0	0	0
CCN(CC(=O)Nc1ccc(NC(C)=O)cc1)C(=O)c1cn(-c2ccccc2)nc1-c1cccs1	-	-	-	0	-
COc1ccc(Br)cc1CNC(=O)Cn1nc(C)n2cccc2c1=O	0	0	0	0	0
C=CCSc1nnc(NC(=O)Cn2cnc3c2c(=O)n(C)c(=O)n3C)s1	0	10.1	0	0	0
Cc1ccc(SCc2nc(-c3ccccc3)no2)cc1	0	0	0	0	0
C=CCC1CCCC(=O)N2CCCC12 (stereo unspecified)	-	-	-	0	-
COc1ccc(OC)c(CN2CCN(C(=O)CNC(=O)c3ccccc3F)CC2)c1	-	-	-	0	-
COc1ccc2nc(SCC(=O)NCC(F)(F)F)[nH]c2c1	0	5.2	0	0	0
SMILES	KCNQ1 pot	hERG rescue	KCNK9 inh	KCNK3 inh	KCNQ1 block
CCOC(=O)CS(=O)(=O)c1nc(-c2ccc(F)cc2)cc(C(F)(F)F)n1	9	0	0	0	0
CC(C)(C)NCC(O)COc1ccccc1C(C)(C)C (stereo unspecified)	8	0	0	0	0
CC(=O)c1ccc(NC(=S)N2c3ccccc3CC2C)cc1 (stereo unspecified)	0	0	0	0	0
COc1cc(NC(=O)COc2ccc(Cl)cc2)ccc1NC(=O)C(C)C	0	0	0	0	0
OC1(c2ccc(Cl)c(Cl)c2)C[n+]2ccccc2N1Cc1ccccc1 (stereo unspecified)	0	0	0	0	0
Cn1c(=O)c(C(=O)c2ccccc2)nc2ccccc21	0	0	0	0	0
Cc1nc(NCc2cccnc2)c2c3c(sc2n1)CC(C)CC3 (stereo unspecified)	38	52	0	0	0
CCn1c(Cc2cccc3ccccc23)nnc1SCC(=O)Nc1nccs1	0	0	0	0	0
COc1ccc(OCC(O)CN2CCC(CN3C(=O)c4cccc5cccc(c45)C3=O)CC2)cc1 (stereo unspecified)	0	0	0	0	0
O=C(c1ccco1)N1CCN(C(=O)N2c3ccccc3Sc3ccccc32)CC1	0	0	0	0	0
Cc1ccc(NCc2ccccc2OCc2ccccc2F)cc1	0	0	0	0	8
CC(=O)Nc1cccc(OCCCNC(=O)c2cccc3ccccc23)c1	0	0	0	0	0
